Most compounds without a hit are left out; they make up all but 2.5% or so of the library.
HTRA1 inh: HTRA1 (human) protease inhibition; inhibition, % at 5.96 µM; recombinant HTRA1, FP-rhodamine activity-based probe, fluorescence polarization; Q92743; 340,000 tested, 0.5% active; in the data active = inhibition above about 36%;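 note: 0% = enzyme with DMSO and 100% = wells lacking enzyme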
PRMT1 FP inh: inhibitors of human PRMT1 | recombinant PRMT1, activity-based probe fluorescence polarization | inhibition, % at 2.79 µM | 370,000 tested, 1.3% active | AID 652257;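 active = inhibition above about 21% made by adding two undisclosed values, limit read from the data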
Target sequence (Q99873 whole entry, looked up): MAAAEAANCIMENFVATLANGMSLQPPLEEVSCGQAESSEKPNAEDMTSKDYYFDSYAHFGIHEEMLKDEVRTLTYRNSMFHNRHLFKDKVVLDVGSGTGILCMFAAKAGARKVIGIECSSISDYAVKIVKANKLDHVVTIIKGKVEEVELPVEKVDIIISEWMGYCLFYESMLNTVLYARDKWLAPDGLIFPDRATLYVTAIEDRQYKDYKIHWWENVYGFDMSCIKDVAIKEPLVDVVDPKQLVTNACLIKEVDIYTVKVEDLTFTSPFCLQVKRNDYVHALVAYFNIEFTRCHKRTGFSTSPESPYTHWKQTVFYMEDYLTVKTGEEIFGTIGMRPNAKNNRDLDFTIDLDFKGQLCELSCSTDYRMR
TCR CD3 inh: blocks the human TCR-CD3 interaction; TAMRA-labeled TCR probe fluorescence, biochemical; inhibition, % at 9.4 µM; 360,000 tested, 0.37% active; AID 651800; in the data active = inhibition above about 19%;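 note: recombinant mutant TCR 2C K166C tagged with TAMRA read by polarization; 0% = receptor in buffer alone and 100% = receptor with positive control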
SIAE primary: human SIAE inhibition, primary screen. SIAE FP-Rh probe binding, fluorescence polarization. 370,000 tested, 0.69% active. inhibition, % at 9.66 µM. Q9HAT2;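 active = inhibition above a cutoff: mean of compounds within the control limits plus 3 SD of those, cut at about 17% in these data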;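 note: 0% = plate median of compound wells and 100% = probe without SIAE protein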
mABHD4 FP: inhibits mouse alpha/beta hydrolase domain 4; purified mABHD4, FP-Rh probe fluorescence polarization; inhibition, % at 8.92 µM; 370,000 tested, 0.54% active;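 active = inhibition exceeding the mean over every tested compound plus 3 SD, cut at about 30% in these data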;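 note: 0% = plate median of compound wells and 100% = S159A mutant with DMSO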
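Test system: mABHD4 protein; Read-out basis: % inhibition; Incubation: 45 min + 60 min at 25 °C; Repeats: single replicate; Technique: fluorescence polarization with parallel and perpendicular emission, 525/598 nm; Compound: 8.92 µM, single dose; Benchmarks: full inhibition S159A mutant plus DMSO, zero as sample-well median.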
mABHD4 conf: ABHD4 (mouse) inhibition, FP confirmation; AID 720658; shares compounds with mABHD4 FP; purified mABHD4, FP-Rh probe fluorescence polarization; inhibition, % at 8.92 µM; 1,800 tested, 55% active;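 active = mean inhibition across replicates above the hit cutoff set in the primary screen, cut at about 30% in these data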;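 note: 0% = wild-type ABHD4 with DMSO and 100% = catalytically dead S159A mutant with DMSO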
* = called active by the depositor; x = no result given.

SMILES	HTRA1 inh	PRMT1 FP inh	TCR CD3 inh	SIAE primary	mABHD4 FP	mABHD4 conf
O=C(O)CCCCCNC(=O)c1ccc(C(=O)NCCCCCC(=O)O)cc1	9	6	-3	-3	63*	3
CC(C)CCNC(=O)[C@H]1COC(O)([C@H](Cc2ccccc2)NC(=O)[C@@H](NC(=O)OCc2ccccc2)C(C)C)CN1C (some centres undefined)	x	-1	x	-4	3	x
Cc1cc(C(=O)O)cc(S(=O)(=O)Nc2ccccc2C(=O)NC(C)c2ccccc2)c1C (centres undefined)	-5	-2	10	-2	34*	24
CCOc1cc(-c2cc(-c3ccc(C)o3)nc(N)c2C#N)ccc1O	-20	1	2	-9	-16	x
CCNC(=O)N(C)[C@H]1C[C@H]2c3[nH]c4cccc(-c5cccc(F)c5)c4c3CCN2C(=O)[C@H]1[C@H](C)O	x	3	x	4	3	x
O=C1C=C(Nc2ccccc2C(=O)O)c2ccccc2C1=O	25	13	2	7	44*	53*
CC(C)=CCC/C(C)=C/C[C@]12C[C@H](C(=O)O)N(C(=O)OC(C)(C)C)[C@@H]1N(C(=O)OC(C)(C)C)c1ccccc12	x	6	x	1	51*	40*
COC(=O)c1cc2c(c3c4cc(C)ccc4n(S(=O)(=O)c4ccc(C)cc4)c13)C(=O)N(C)C2	x	2	-1	0	-2	x
O=C(CCC(=O)N1CCN(C2c3ccccc3-c3ccccc32)CC1)Nc1nnc(C(F)(F)F)s1	x	-1	x	1	3	x
O=[N+]([O-])c1cc(S(=O)(=O)NCc2ccco2)ccc1NN=Cc1ccccn1	x	-4	5	8	1	x
CS(=O)(=O)c1ccc(OC[C@@H](O)CN2CCC(C(O)(c3ccccc3)c3ccccc3)CC2)cc1	x	2	x	0	4	x
COc1ccc(S(=O)(=O)N/N=C(/C)c2ccncc2)c(OC)c1	7	9	-12	7	71*	5
O=C(CNS(=O)(=O)c1ccccc1)N1CCN(c2ccccn2)CC1	x	-2	x	0	0	x
COc1c(F)c(F)c(C(=O)Nc2ccc(N3CCN(C(C)=O)CC3)c(Cl)c2)c(F)c1F	-3	-1	-2	-5	31*	20
CCC(C(=O)OCc1csc(CC(=O)Nc2ccccc2C)n1)c1ccccc1 (centres undefined)	-14	-2	-2	-4	30*	17
C=CCN=C1NC(c2cccc(F)c2)C(C(=O)OC)=C(C)N1Cc1cccc(C(F)(F)F)c1 (centres undefined)	x	-5	2	0	7	x
CCn1c(C)cs/c1=N\S(=O)(=O)c1ccccc1	-1	-1	1	4	1	x
COCC(C)N1CC(O)=C(c2nc(-c3ccc(Cl)cc3)cs2)C1=N (centres undefined)	8	1	0	6	32*	29
O=C(NC1CCCCC1)c1ccc2ccccc2c1O	-12	2	3	-2	-11	x
N=C(N)SCc1cn(-c2ccccc2)nc1-c1ccc(Br)cc1	-68	0	4	-2	36*	60*
COc1ccc(C(=O)NNC(=S)NC(=O)c2ccc(OC)cc2)cc1	4	-4	11	5	3	x
CCCCN(C)C(=O)CNc1nnnn1-c1ccccc1	x	-4	x	0	3	x
CNC[C@@H](Cc1ccccc1)NC[C@@H](CC1CCCCC1)NCCCc1ccccc1	4	1	8	5	38*	46*
O=C(CCNS(=O)(=O)c1ccccc1C(F)(F)F)NNC(=O)C1COc2ccccc2O1 (centres undefined)	-4	-2	-2	3	42*	-1
O=C(NCCc1ccccc1F)c1cc2ccccn2n1	x	-6	x	-6	-2	x
SMILES	HTRA1 inh	PRMT1 FP inh	TCR CD3 inh	SIAE primary	mABHD4 FP	mABHD4 conf
COc1ccc(CCNc2ccc(C(=O)O)cc2[N+](=O)[O-])cc1OC	-17	-2	7	5	45*	43*
CC(=O)c1ccc(NC(=O)c2sc3nc(N4CCOCC4)c4c(c3c2N)CCCC4)cc1	-3	20	8	0	-3	x
COCC(=O)Nc1cc(Cl)ccc1C	-9	-3	3	7	-1	x
C=CCSC1=N/C(=C\C=C\c2ccco2)C(=O)S1	24	44*	16	13	64*	7
COc1ccc(S[C@]2(C(=O)NC(C)C)CC(=O)N[C@@H]2c2ccc(OC)cc2)cc1	x	5	x	-3	-6	x
Cc1ccc(NC(=O)Nc2ccccc2)cc1[N+](=O)[O-]	2	1	2	0	-3	x
CCCCCn1c(CN2CCN(C)CC2)nc2c1c(=O)n(C)c(=O)n2C	5	-4	-3	2	30*	-16
CCOC(=O)[C@]12CCCC=C1N(Cc1ccc(OC)cc1)C(=O)[C@@H]2CC(=O)N1CCC(c2ccccc2)CC1	x	2	x	-5	-10	x
CC(C)=C1C(=O)NN(c2ccc(F)c(Cl)c2)C1=O	8	20	4	4	32*	8
O=C(c1cccc(-n2cccc2)c1)N1CCN(S(=O)(=O)c2ccccc2Br)CC1	-11	0	6	-6	-6	x
CCC(C)Nc1nc(-c2cccc(OC)c2O)nc2ccccc12 (centres undefined)	0	0	-1	14	34*	37*
COc1cc(-n2nc(C)c3c2OC(N)=C(C#N)C3c2ccccc2)c(Cl)c(Br)c1O (centres undefined)	27	2	-2	5	30*	40*
CCCCNC(=O)C[C@H]1C[C@@]2(C(=O)OCC)CCCC3=C2N(CCC3)C1=O	x	0	x	-9	2	x
CN(Cc1ccccc1)C(=O)OCc1cn(Cc2ccccc2F)nn1	x	-2	x	1	-2	x
NCCOc1ccc(C23CC4CC(CC(C4)C2)C3)cc1	11	5	-3	0	32*	37*
COc1ccc(/C=N/NC(=O)c2nn(-c3ccccc3)c(=O)c3c(N)scc23)cc1	21	22*	7	11	46*	27
C/C(=N\Nc1nc2ccccc2s1)c1cccs1	11	3	-6	8	31*	24
O=C(C1CCC1)N1CCc2cc(S(=O)(=O)N3CCCC3)ccc21	x	2	x	-3	4	x
C[C@H]1[C@@H](NC(=O)c2cccc(C(F)(F)F)c2)CC[C@@]23CCCN2C(=O)CCC[C@@H]13	x	-1	x	0	7	x
C=CCN1C(C(=O)OC)CN(Cc2cn(Cc3ccc(C)cc3)nn2)CCS1(=O)=O (centres undefined)	x	2	x	4	3	x
CC1(C)Cc2c(c(N3CCOCC3)nc3sc(C(=O)N4CCCCC4)c(N)c23)CO1	3	17	7	-6	10	x
O=C(OCC#CCSc1nnc(-c2cccc3ccccc23)o1)c1ccc(Cl)c(C(F)(F)F)c1	x	-4	x	1	1	x
O=C(NN=C1CCCC1)c1ccc(Cl)cc1	5	-1	3	0	-5	x
CC(=NNc1nc2ccccc2o1)c1ncccn1	11	0	-2	7	31*	24
Cc1cc2cc(CNC(=O)c3ccc(Br)o3)ccc2[nH]1	12	19	3	5	7	x
COc1cc(/C=C/C(=O)O)cc(S(=O)(=O)Nc2cc(Cl)c(Cl)cc2Cl)c1OC	-11	2	6	2	32*	35*
